Screening results from PubChem.
Rtt109 HAT inh = blocks Candida albicans Rtt109/Vps75 acetyltransferase activity; Q5AAJ8; purified Rtt109/Vps75, ThioGlo CoA-SH fluorescence, 4 h; inhibition, % at 34.9 µM; 330,000 compounds, 0.16% hits; AID 540336;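 active = inhibition of at least 50% in every replicate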
ASAP1 inh = ASAP1 ArfGAP inhibition | Q9ULH1 | inhibition, % at 16.5 µM | ASAP1-stimulated ARF1 GTP hydrolysis, GDP FP detection | 360,000 compounds, 0.19% hits; in the data active = inhibition above about 25%;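 also: 0% = vehicle with enzyme and substrate and 100% = no enzyme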
Efflux pump inh = inhibitors of Candida antifungal efflux pumps expressed in yeast; S. cerevisiae Candida pump triplex, Nile Red efflux; inhibition, % at 10 µM; 330,000 compounds, 0.44% hits; AID 485275;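 active = plate passing quality check with inhibition over a set limit, or well fluorescence over plate mean plus 4 SD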;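 also: Nile Red retained in pooled yeast measured as flow cytometry median fluorescence; 0% = buffer negative control and 100% = Enniatin B positive control; higher means more Nile Red kept so more efflux inhibition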
FGF22 binding = binders of recombinant human FGF22 by thermal shift. SYPRO orange fluorescence; percent of sucrose octasulfate shift, DMSO zero. activity (Tm shift, normalised), % at 9.99 µM. 340,000 compounds, 1.5% hits. AID 651658;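 active = mean Tm shift, scaled 0 neutral to 100 positive control, at about 1.3% or above, every replicate too, limit read from the data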
Target sequence (Q9HCT0 whole entry, looked up): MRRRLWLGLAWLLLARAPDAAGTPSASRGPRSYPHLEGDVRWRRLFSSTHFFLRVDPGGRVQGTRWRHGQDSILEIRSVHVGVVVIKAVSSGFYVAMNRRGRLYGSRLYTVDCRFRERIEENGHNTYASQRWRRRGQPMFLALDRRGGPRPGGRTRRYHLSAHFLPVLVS
ARFGAP1 inh = rat ARFGAP1 inhibition. Q62848. Arfgap1-stimulated ARF1 GTP hydrolysis, GDP FP detection. inhibition, % at 16.5 µM. 360,000 compounds, 0.26% hits;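 active = inhibition above a per-plate limit, mean inhibition of low control wells plus 3 SD, cut at about 25% in these data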;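 also: 0% = DMSO wells with enzyme and 100% = wells lacking Arfgap1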
Target sequence (Q62848 1-136 limits assumed): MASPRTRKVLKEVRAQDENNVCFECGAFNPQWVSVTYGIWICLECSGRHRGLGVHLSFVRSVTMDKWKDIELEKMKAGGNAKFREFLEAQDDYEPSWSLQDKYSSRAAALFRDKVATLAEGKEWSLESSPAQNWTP
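Replicates: Single well per compound | Assay system: Truncated rat Arfgap1 GAP domain | Control set: No-Arfgap1 wells (100%) versus DMSO full-reaction wells (0%) | Times: Enzyme reaction 120 min at 25 °C after 20 min preincubation | Reagent: Human ARF1(Δ1-17)-GTP substrate | Measured by: Tracer-displacement fluorescence polarization with EDTA stop, 620/688 nm | Measure: Percent inhibition of Arfgap1-stimulated GTP hydrolysis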
* hit, by the source's call. Compounds with a hit are over-represented: about 1.9% of the library has one in this group of screens.

Screening CO[C@H]1CN(C)C(=O)c2ccc(NC(=O)c3ccc4c(c3)OCO4)cc2OC[C@@H](C)N(CC2CC2)C[C@H]1C returned FGF22 binding 0.
For Cc1ccc(NC(=O)COC(=O)Cn2nc(-c3ccc(F)cc3)oc2=O)cc1C the results were Rtt109 HAT inh 8, ASAP1 inh -14, Efflux pump inh 0, FGF22 binding 44* and ARFGAP1 inh -5.
Screening Cc1cccc(C(=O)Nc2ccc(O)c3c(=O)cc(-c4ccccc4Cl)oc23)c1 returned Rtt109 HAT inh 3, ASAP1 inh -11, FGF22 binding 45* and ARFGAP1 inh 2.
`COC(=O)c1sccc1NC(=O)Cc1ccc(OC)c(OC)c1` gave Rtt109 HAT inh 2, ASAP1 inh 7, Efflux pump inh 0 and ARFGAP1 inh 8.
Screening O=C(COc1ccc(Cl)cc1)NCc1nnc(SCC(=O)N2CCCC2)o1 returned Rtt109 HAT inh -4, ASAP1 inh 4, Efflux pump inh 0, FGF22 binding 43* and ARFGAP1 inh 0.
O=C(OCC(=O)N1CCCC1)c1ccc(O)cc1 was read as Rtt109 HAT inh -5, ASAP1 inh 2, Efflux pump inh 0, FGF22 binding 0 and ARFGAP1 inh 2.
Screening CCOC(=O)C1C(=O)C=C(C)C(C(=O)OCC)C1c1cccc([N+](=O)[O-])c1 (configuration not stated) returned Rtt109 HAT inh -1, ASAP1 inh -6, Efflux pump inh 0, FGF22 binding 0 and ARFGAP1 inh -14.
For CCOCCCNC(C(=O)Nc1ccc(OC)c(Cl)c1)c1ccccc1 (configuration not stated) the results were Rtt109 HAT inh -3, ASAP1 inh 1, Efflux pump inh 0, FGF22 binding 43* and ARFGAP1 inh -2.
For CS(=O)(=O)C1=NN2C(=N)/C(=C\c3ccc(OC(=O)c4ccco4)cc3)C(=O)N=C2S1 the results were Rtt109 HAT inh 57*, ASAP1 inh -14, Efflux pump inh 0, FGF22 binding 0 and ARFGAP1 inh 3.
O=C(NCc1ccc(Cl)cc1)c1ccccc1CCc1ccccc1 was read as Rtt109 HAT inh 52*, ASAP1 inh -3, Efflux pump inh 0 and ARFGAP1 inh -4.
`Cc1cc2c(cc1S(=O)(=O)N1CCN(c3ccccc3)CC1)OCCN2C` gave Rtt109 HAT inh 0, ASAP1 inh 1, Efflux pump inh 0, FGF22 binding 0 and ARFGAP1 inh -4.
Screening Cc1cc(C)c(C)c(S(=O)(=O)NC(C(=O)O)C(C)C)c1C (configuration not stated) returned Rtt109 HAT inh -4, ASAP1 inh -4, Efflux pump inh 0, FGF22 binding 43* and ARFGAP1 inh -5.
Screening Cc1ccc(N(Cc2cc3ccccc3[nH]c2=O)C(=O)c2ccco2)c(C)c1 returned Rtt109 HAT inh 9, ASAP1 inh 3, Efflux pump inh 0 and ARFGAP1 inh 3.
`CCCn1nc2cc(C(=O)NCc3ccc(OC(F)(F)F)cc3)ccc2c1OCC` gave Rtt109 HAT inh 7, ASAP1 inh 8, FGF22 binding 43* and ARFGAP1 inh 4.
For Cc1ccc(-c2csc(Nc3ccc(S(N)(=O)=O)cc3)n2)o1 the results were Rtt109 HAT inh 0, ASAP1 inh 10, Efflux pump inh 0, FGF22 binding 43* and ARFGAP1 inh 7.
For O=C(c1cccc2ccccc12)C1CCCN(C(=O)CCc2cnccn2)C1 (configuration not stated) the results were Rtt109 HAT inh 3, ASAP1 inh 2, Efflux pump inh 0, FGF22 binding 0 and ARFGAP1 inh 1.
For CCOc1c2ccc(C(=O)N[C@H](C)C3CCCCC3)cc2nn1CCOC the results were Rtt109 HAT inh 5, ASAP1 inh 8, Efflux pump inh 0, FGF22 binding 44* and ARFGAP1 inh 0.
`CCCCCC(=O)Nc1nc(C)c(-c2csc(Nc3cc(OC)ccc3OC)n2)s1` gave Rtt109 HAT inh -2, ASAP1 inh 8, Efflux pump inh 0, FGF22 binding 44* and ARFGAP1 inh 19.
Screening Cc1nc(NC(=O)c2ccccc2)sc1-c1cc(C(=O)NCCO)nn1Cc1ccccc1 returned ASAP1 inh 2, FGF22 binding 0 and ARFGAP1 inh -11.
Screening CN(C)c1ccc(NC(=O)/C=C/c2ccccc2Cl)cc1 returned Rtt109 HAT inh 56*, ASAP1 inh -4, Efflux pump inh -3 and ARFGAP1 inh -7.
Screening CN(C)C(/C=C/Nc1ccc(O)cc1)=C(C#N)C#N returned Rtt109 HAT inh -10, ASAP1 inh -3, Efflux pump inh 0, FGF22 binding 44* and ARFGAP1 inh 10.
`Cc1ccc(Nc2c(-c3ccc(N4CCOCC4)cc3)nc3ncccn23)cc1C` gave Rtt109 HAT inh 3, ASAP1 inh -5, Efflux pump inh 0, FGF22 binding 0 and ARFGAP1 inh -14.
